# pIC50: −log10 of the molar value. The source made the active and inactive calls. The calls are words filed in the database; no cut-off is given here.
# Experiments:
# RAW264.7 = experiment: Antiinflammatory activity in mouse RAW264.7 cells assessed as inhibition of LPS-induced nitric oxide production after 24 hrs by Griess reagent assay; assay type: functional, cell-based; conditions: RAW264.7, 24 h
# Procedure, shortened: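 RAW264.7 murine macrophages grown in DMEM with 10% heat-inactivated FBS at 37 °C, 5% CO2. After 24 h, medium renewed; compounds added at 0, 1, 5, 10 or 20 µg/mL with LPS 1 µg/mL, then 24 h incubation. Supernatant nitrite measured with Griess reagent, absorbance 540 nm. Results given as percent of untreated control. Mean ± SD of three experiments, each in triplicate.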
# HeLa = experiment: Cytotoxicity against human HeLa cells at 20 uM by modified MTT assay; assay type: functional, cell-based
# KB = experiment: Cytotoxicity against human KB cells at 20 uM by modified MTT assay; assay type: functional, cell-based
# Daoy = experiment: Cytotoxicity against human DaOY cells at 20 uM by modified MTT assay; assay type: functional, cell-based
# WiDr = experiment: Cytotoxicity against human WiDr cells at 20 uM by modified MTT assay; assay type: functional, cell-based
# [1] = test system: Radical scavenging activity; experiment: Antioxidant activity assessed as DPPH radical scavenging activity after 30 mins by ELISA; assay type: functional
# Procedure, shortened: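 Sample (200-3.125 µg/mL) or quercetin (25-3.125 µg/mL), 120 µL, mixed with 30 µL of 0.75 mM DPPH in methanol. Shaken in the dark at room temperature for 30 min, then absorbance read at 517 nm. Methanol in place of sample served as negative control. ED50 is the concentration giving 50% reduction of DPPH radicals.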
# [2] = Cytotoxicity against mouse RAW264.7 cells assessed as cell viability by modified MTT assay; assay type: cell-based; set-up: concentration or dose not given beside the values; conditions: read-out: Activity
# Procedure, shortened: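 RAW264.7 cells after the same LPS (1 µg/mL) and compound (0-20 µg/mL) 24 h exposure used for NO measurement. MTT (5 mg/mL stock in PBS, 10 µL per 100 µL culture) added for 4 h at 37 °C. Formazan dissolved in DMSO and read at 550 nm. Untreated cells taken as 100% viability.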
Compound,pIC50 (RAW264.7),Activity (HeLa),Activity (KB),Activity (Daoy),Activity (WiDr),ED50 [1],viability [2] [%]
C[C@@H]1O[C@@H](O[C@H]2[C@H](Oc3c(-c4ccc(O)c(O)c4)oc4cc(O)cc(O)c4c3=O)O[C@@H](C)[C@H](O)[C@H]2O)[C@H](O)[C@H](O)[C@H]1O,4.48,inactive,inactive,inactive,inactive,16.6 µM,> 80
C[C@@H]1O[C@@H](O[C@H]2C(Oc3c(-c4ccc(O)cc4)oc4cc(O)cc(O)c4c3=O)O[C@@H](C)[C@H](O)[C@H]2O)[C@H](O)[C@H](O)[C@H]1O (stereo partly specified),4.40,inactive,inactive,inactive,inactive,–,> 80
O=c1c(O)c(-c2ccc(O)cc2O)oc2cc(O[C@@H]3O[C@H](CO)[C@@H](O)[C@H](O)[C@H]3O)cc(O)c12,4.41,inactive,inactive,inactive,inactive,22.2 µM,> 80
CC1(C)[C@@H](O)CC[C@]2(C)C3=C(CC[C@@H]12)CO[C@H](C1=CCOC1=O)C3,4.91,inactive,inactive,inactive,inactive,–,> 80
C[C@@H]1O[C@@H](O[C@H]2[C@H](O[C@H]3CC[C@]4(C)C5=C(CC[C@H]4C3(C)C)CO[C@H](C3=CCOC3=O)C5)O[C@H](CO)[C@@H](O)[C@@H]2O)[C@H](O)[C@H](O)[C@H]1O [ALPINDENOSIDE A],4.47,inactive,inactive,inactive,inactive,> 200 µg/mL,> 80
C[C@@H]1O[C@@H](O[C@H]2[C@H](O[C@H]3CC[C@]4(C)C5=C(CC[C@H]4C3(C)C)CO[C@@H](C3=CCOC3=O)C5)O[C@H](CO)[C@@H](O)[C@@H]2O)[C@H](O)[C@H](O)[C@H]1O [ALPINDENOSIDE B],4.31,inactive,inactive,inactive,inactive,> 200 µg/mL,> 80
C[C@@H]1O[C@@H](O[C@H]2[C@H](O[C@H]3CC[C@]4(C)[C@@H]5C[C@H](C6=CCOC6=O)OC(O)[C@@H]5CC[C@H]4C3(C)C)O[C@H](CO)[C@@H](O)[C@@H]2O)[C@H](O)[C@H](O)[C@H]1O (stereo partly specified) [ALPINDENOSIDE C],4.42,inactive,inactive,inactive,inactive,> 200 µg/mL,> 80
CC(=O)OC[C@H]1O[C@@H](O[C@H]2CC[C@]3(C)[C@H]4C[C@H](C5=CCOC5=O)OC(O)[C@@H]4CC[C@H]3C2(C)C)[C@H](O[C@@H]2O[C@@H](C)[C@H](O)[C@@H](O)[C@H]2O)[C@@H](O)[C@@H]1O (stereo partly specified) [ALPINDENOSIDE D],4.52,inactive,inactive,inactive,inactive,> 200 µg/mL,> 80
CC1(C)[C@@H](O)CC[C@]2(C)C3=C(CC[C@@H]12)CO[C@@H](C1=CCOC1=O)C3 [AULACOCARPINOLIDE],4.35,inactive,inactive,inactive,inactive,–,> 80
C=C(CO)[C@H]1C[C@@H]2[C@@H](CC[C@H]3C(C)(C)[C@@H](O[C@@H]4O[C@H](CO)[C@@H](O)[C@H](O)[C@H]4O[C@@H]4O[C@@H](C)[C@H](O)[C@@H](O)[C@H]4O)CC[C@]23C)[C@H]1O [NORALPINDENOSIDE A],4.50,inactive,inactive,inactive,inactive,> 200 µg/mL,> 80
C=C(C)[C@H]1C[C@@H]2[C@@H](CC[C@H]3C(C)(C)[C@@H](O[C@@H]4O[C@H](CO)[C@@H](O)[C@H](O)[C@H]4O[C@@H]4O[C@@H](C)[C@H](O)[C@@H](O)[C@H]4O)CC[C@]23C)[C@H]1O [NORALPINDENOSIDE B],4.35,inactive,inactive,inactive,inactive,> 200 µg/mL,> 80
O=c1c(O)c(-c2ccc(O)c(O)c2)oc2cc(O)cc(O)c12 [QUERCETIN],5.02,–,–,–,–,18 µM,–

# — ChEMBL document CHEMBL1152398, “Labdane diterpenoid glycosides from Alpinia densespicata and their nitric oxide inhibitory activities in macrophages” (J Nat Prod, 2009)
